{
  "source": "ChEMBL document CHEMBL1156430",
  "about": "“Identification of NVP-TAE684, a potent, selective, and efficacious inhibitor of NPM-ALK” (Proc Natl Acad Sci U S A, 2007)",
  "key": {"[1]": {"target": "Signal transducer and activator of transcription 3 (Mus musculus) (UniProt P42227)", "sequence (P42227 whole entry)": "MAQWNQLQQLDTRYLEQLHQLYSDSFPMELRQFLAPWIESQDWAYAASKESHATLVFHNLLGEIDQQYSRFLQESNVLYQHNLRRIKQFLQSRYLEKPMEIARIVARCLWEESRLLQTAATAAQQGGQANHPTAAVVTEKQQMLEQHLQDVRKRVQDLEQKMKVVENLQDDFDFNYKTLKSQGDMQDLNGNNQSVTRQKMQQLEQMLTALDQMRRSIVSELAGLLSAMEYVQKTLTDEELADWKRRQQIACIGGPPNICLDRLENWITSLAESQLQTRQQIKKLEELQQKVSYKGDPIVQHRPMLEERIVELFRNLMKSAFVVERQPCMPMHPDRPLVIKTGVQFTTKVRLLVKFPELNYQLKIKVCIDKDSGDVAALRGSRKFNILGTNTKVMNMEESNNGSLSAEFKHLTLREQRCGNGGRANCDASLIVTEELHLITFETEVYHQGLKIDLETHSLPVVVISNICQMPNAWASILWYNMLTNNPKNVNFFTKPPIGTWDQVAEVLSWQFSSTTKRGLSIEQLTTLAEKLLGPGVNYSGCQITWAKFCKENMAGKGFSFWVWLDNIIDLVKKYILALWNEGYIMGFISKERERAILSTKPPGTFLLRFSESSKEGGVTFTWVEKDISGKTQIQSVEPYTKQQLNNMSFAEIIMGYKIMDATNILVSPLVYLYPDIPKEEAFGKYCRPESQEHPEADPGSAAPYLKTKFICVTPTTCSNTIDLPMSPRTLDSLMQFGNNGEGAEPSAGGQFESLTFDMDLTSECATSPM", "assay": "Inhibition of STAT3 in mouse Ba/F3 NPM-ALK cells at 50 nM", "format": "cell-based", "details": "TDE = time-dependent effect", "in_short": "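Ba/F3 NPM-ALK or Karpas-299 cells held at 50 nM for times from 15 min onward. Phospho-NPM-ALK and phospho-STAT3 read by Western blot.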"}, "[2]": {"test_system": "KARPAS-299", "assay": "Inhibition of RAS/RAF/MAPK signaling in human Karpas299 cells assessed as ERK phosphorylation", "format": "cell-based", "in_short": "(§1)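 Karpas-299 cells treated for 4 h with increasing concentrations or DMSO. Phospho-ERK and phospho-Akt read by Western blot.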"}, "[3]": {"test_system": "KARPAS-299", "assay": "Inhibition of PI3K/Akt signaling in human Karpas299 cells assessed as Akt phosphorylation", "format": "cell-based", "in_short": "as §1"}, "[4]": {"test_system": "BaF3", "assay": "Induction of apoptosis in mouse parental Ba/F3 cells at 50 nM after 48 hrs by annexin V assay", "format": "functional, cell-based", "in_short": "(§2)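 Parental Ba/F3 (with IL-3), Ba/F3 NPM-ALK or SU-DHL-1 cells treated with 50 nM or DMSO for 48 h. Annexin V/7-AAD staining read by flow cytometry; percent Annexin V-positive cells counted.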"}, "[5]": {"test_system": "SU-DHL-1", "assay": "Induction of apoptosis in human SUDHL1 cells at 50 nM after 48 hrs by annexin V assay", "format": "functional", "in_short": "as §2"}, "[6]": {"test_system": "KARPAS-299", "assay": "Induction of apoptosis in human Karpas299 cells at 50 nM after 48 hrs by annexin V assay", "format": "functional", "details": "in the assay text read “72 hrs” for “48 hrs”", "in_short": "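Karpas-299 cells given 50 nM or DMSO, with flow cytometry every 24 h up to 72 h. Annexin V staining gave the percent of positive cells.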"}, "[7]": {"test_system": "KARPAS-299", "assay": "Cell cycle arrest in human Karpas299 cells by accumulation in G1 phase at 25 nM after 72 hrs", "format": "functional", "in_short": "(§3)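 Karpas-299 cells exposed to 25 nM or DMSO for 24, 48 and 72 h, then fixed, stained with propidium iodide and analyzed for cell cycle distribution by flow cytometry. Three separate experiments.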"}, "[8]": {"test_system": "KARPAS-299", "assay": "Cell cycle arrest in human Karpas299 cells by accumulation in S phase at 25 nM after 72 hrs", "format": "functional", "in_short": "as §3"}, "[9]": {"assay": "Cmax in human Karpas299 cells xenografted SCID beige mouse at 20 mg/kg, po", "format": "ADME, organism-based, KARPAS-299", "set-up": "dose 20 mg/kg, route oral", "details": "in vivo", "in_short": "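Mice given a single oral dose of 20 mg/kg as a solution in 10% 1-methyl-2-pyrrolidinone/90% PEG 300. Plasma levels measured to give Cmax, bioavailability and elimination half-life.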"}, "[10]": {"test_system": "Mus musculus", "assay": "Toxicity in human Karpas299 cells xenografted in SCID beige mouse at 10 mg/kg, po", "format": "organism-based, KARPAS-299", "set-up": "dose 10 mg/kg, route oral", "details": "in vivo", "in_short": "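Female Fox Chase SCID_Beige mice bearing i.v. Karpas-299 cells received 10 mg/kg orally once daily from 72 h after injection. Watched for signs of compound- or disease-related toxicity.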"}, "[11]": {"test_system": "BCR-ABL", "assay": "Antilymphomal activity against mouse Ba/F3 BCR-ABL cells xenografted in SCID beige mouse assessed as reduction in bioluminescence signal at 10 mg/kg, po once daily after 2 weeks", "format": "functional, organism-based", "set-up": "dose 10 mg/kg", "in_short": "(§4)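 Female Fox Chase SCID_Beige mice injected in the tail vein with 1 × 10⁶ luciferase-expressing Ba/F3 BCR-ABL or Ba/F3 NPM-ALK cells. From 72 h, 10 mg/kg given orally once daily in 10% 1-methyl-2-pyrrolidinone/90% PEG 300, or vehicle. Bioluminescence imaged after 2 weeks; spleens weighed.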"}, "[12]": {"assay": "Antilymphomal activity against mouse Ba/F3 NPM-ALK cells xenografted in SCID beige mouse assessed as reduction in bioluminescence signal at 10 mg/kg, po once daily after 2 weeks relative to control", "format": "functional", "set-up": "scale not given: the % may be the effect or the level left", "in_short": "as §4"}, "[13]": {"test_system": "Mus musculus", "assay": "Toxicity in mouse Ba/F3 NPM-ALK cells xenografted in SCID beige mouse assessed as reduction in spleen weight at 10 mg/kg, po", "format": "organism-based", "set-up": "dose 10 mg/kg, route oral; scale not given: the % may be the effect or the level left", "details": "in vivo"}, "[14]": {"test_system": "KARPAS-299", "assay": "Antilymphomal activity against human Karpas299 cells xenografted in SCID beige mouse assessed as reduction in NPM-ALK phosphorylation after 3.5 weeks of […] at 10 mg/kg for 3 days", "format": "functional, organism-based", "set-up": "dose 10 mg/kg", "in_short": "(§5)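 Female Fox Chase SCID_Beige mice given 1 × 10⁶ Karpas-299 cells by tail vein. Treatment began at 3.5 weeks, once palpable lymphomas had formed. Drug at 10 mg/kg or vehicle for 3 days, 3 mice per arm. Killed 4 h after the third dose. Excised lymph nodes immunoblotted for NPM-ALK and Stat3 phosphorylation.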"}, "[15]": {"test_system": "KARPAS-299", "assay": "Antilymphomal activity against human Karpas299 cells xenografted in SCID beige mouse assessed as reduction in downstream target STAT3 phosphorylation after 3.5 weeks of […] at 10 mg/kg for 3 days", "format": "functional, organism-based", "set-up": "dose 10 mg/kg", "in_short": "as §5"}, "[16]": {"test_system": "KARPAS-299", "assay": "Antilymphomal activity against human Karpas299 cells xenografted in SCIDbeige mouse assessed as reduction in CD30 expression in lymph nodes after 3.5 weeks of […] at 10 mg/kg for 3 days", "format": "functional, organism-based", "set-up": "dose 10 mg/kg", "in_short": "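Female Fox Chase SCID_Beige mice given Karpas-299 cells i.v. and left 3.5 weeks until lymphomas were palpable. Then dosed at 10 mg/kg or vehicle for 3 days. Killed 4 h after the third dose. Excised lymph node sections scored for CD30 by immunohistochemistry.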"}, "[17]": {"test_system": "KARPAS-299", "assay": "Inhibition of human Karpas299 cells assessed as reduction in CD30 receptor expression on cell surface after 24 hrs", "format": "functional", "set-up": "scale not given: the % may be the effect or the level left", "in_short": "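Karpas-299 cells cultured with drug for 24 h. Surface CD30 receptor expression then measured.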"}},
  "note": "Active and inactive are the calls of the source. No cut-off for these calls is given here.",
  "data": [
    {"smiles": "COc1cc(N2CCC(N3CCN(C)CC3)CC2)ccc1Nc1ncc(Cl)c(Nc2ccccc2S(=O)(=O)C(C)C)n1", "note": "[TAE-684]", "values": [
      {"measurement": "Activity", "setting": "[1]", "result": "tde"},
      {"measurement": "Activity", "setting": "[2]", "result": "Dose-dependent effect"},
      {"measurement": "Activity", "setting": "[3]", "result": "Dose-dependent effect"},
      {"measurement": "Activity", "setting": "[4]", "result": "inactive"},
      {"measurement": "Activity", "setting": "[5]", "result": 70, "unit": "%"},
      {"measurement": "Activity", "setting": "[6]", "result": 20, "unit": "%"},
      {"measurement": "Activity", "setting": "[7]", "result": 72, "unit": "%"},
      {"measurement": "Activity", "setting": "[8]", "result": 14, "unit": "%"},
      {"measurement": "Cmax", "setting": "[9]", "result": 800, "unit": "nM"},
      {"measurement": "Activity", "setting": "[10]", "result": "Non-toxic"},
      {"measurement": "Activity", "setting": "[11]", "result": "inactive"},
      {"measurement": "Activity", "setting": "[12]", "result": ">99", "unit": "%"},
      {"measurement": "Activity", "setting": "[13]", "result": 80, "unit": "%"},
      {"measurement": "Activity", "setting": "[14]", "result": "Active"},
      {"measurement": "Activity", "setting": "[15]", "result": "Active"},
      {"measurement": "Activity", "setting": "[16]", "result": "Active"},
      {"measurement": "Activity", "setting": "[17]", "result": 80, "unit": "%"}
    ]}
  ]
}
